In ChEMBL document CHEMBL1133596, “Synthesis and antitumor activities of novel pyrimidine derivatives of 2,3-O,O-dibenzyl-6-deoxy-L-ascorbic acid and 4,5-didehydro-5,6- dideoxy-L-ascorbic acid” (J Med Chem, 2000):
Converted amounts (≈) assume the structure as drawn.

Experiments:
[1] = tested on: HEL; experiment: Evaluated for minimum cytotoxic concentration that causes a microscopically detectable alteration of normal HEL cell morphology; assay type: functional; details: Homo sapiens
Outline: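 HEL fibroblast cultures were examined by microscope. MCC is the lowest concentration, in µg/mL, that causes a detectable change in normal cell morphology.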

[2] = tested on: HEL; experiment: Evaluated for cytotoxic concentration required to reduce normal human embryonic lung (fibroblast) (HEL) cell growth by 50%; assay type: functional
Outline: (§1)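 Normal human embryonic lung fibroblasts (HEL) were grown with compound. CC50 is the concentration, in µg/mL, that reduces HEL cell growth by 50%.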

[3] = tested on: L1210; experiment: Evaluated for the inhibition of tumor cell growth of murine leukemia malignant tumor cell line (L1210/0); assay type: functional, cell-based; details: Mus musculus
Outline: (§2)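 Proliferation of the murine (L1210/0, FM3A/0) and human T-lymphoblast (Molt4/C8, CEM/0) lines was measured following the procedure originally described for mouse L1210 cells. IC50 is the concentration, in µg/mL, that inhibits tumour cell proliferation by 50%.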

[4] = tested on: MOLT-4; experiment: Evaluated for the inhibition of tumor cell growth of Human T-Lymphocyte cells (Molt4/C8); assay type: functional, cell-based; outline: as §2
[5] = tested on: FM3A; experiment: Evaluated for the inhibition of tumor cell growth of murine mammary carcinoma malignant tumor cell line (FM3A/0); assay type: functional, cell-based; details: Mus musculus; outline: as §2
[6] = tested on: CCRF-CEM; experiment: Evaluated for the inhibition of tumor cell growth of Human T-Lymphocyte cells (CEM/0); assay type: functional, cell-based; outline: as §2
[7] = tested on: MEF; experiment: Evaluated for cytotoxicity against murine embryo fibroblasts (MEF); assay type: functional, Mus musculus
Outline: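 Murine embryo fibroblasts (MEF) were tested for inhibition of proliferation following the method originally described for mouse L1210 cells. Values are given as cytotoxic concentrations in µg/mL.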

[8] = tested on: HEL; experiment: Evaluated for cytotoxic concentration required to reduce normal human embryonic lung (fibroblast) HEL cell growth by 50%; assay type: functional; outline: as §1

O=C1O/C(=C\Cn2ccc(=O)[nH]c2=O)C(O)=C1O
MCC [1]: > 50 µg/mL
CC50 [2]: > 50 µg/mL
IC50 [3]: > 200 µg/mL
IC50 [4]: > 200 µg/mL
IC50 [5]: > 200 µg/mL
IC50 [6]: > 200 µg/mL

O=c1[nH]cc(F)c(=O)[nH]1 [FLUOROURACIL]
IC50 [3]: 0.04 µg/mL (≈ 0.308 µM)
Cytotoxicity [7]: 0.2 µg/mL
IC50 [4]: 2.9 µg/mL (≈ 22.3 µM)
IC50 [5]: 0.02 µg/mL (≈ 0.154 µM)
IC50 [6]: 1.2 µg/mL (≈ 9.23 µM)

O=C1O/C(=C\Cn2ccc(=O)[nH]c2=O)C(OCc2ccccc2)=C1O
MCC [1]: > 50 µg/mL
CC50 [2]: > 50 µg/mL
IC50 [3]: > 200 µg/mL
IC50 [4]: > 200 µg/mL
IC50 [5]: > 200 µg/mL
IC50 [6]: > 200 µg/mL

O=C1OC(C(O)Cn2cc(F)c(=O)[nH]c2=O)C(OCc2ccccc2)=C1OCc1ccccc1 (stereo not drawn)
CC50 [8]: 33.4 µg/mL (≈ 71.3 µM)
MCC [1]: 50 µg/mL
IC50 [3]: 65.6 µg/mL (≈ 140 µM)
IC50 [4]: 81.2 µg/mL (≈ 173 µM)
IC50 [5]: 52.2 µg/mL (≈ 111 µM)
IC50 [6]: 74 µg/mL (≈ 158 µM)

O=C1OC(C(O)Cn2ccc(=O)[nH]c2=O)C(OCc2ccccc2)=C1OCc1ccccc1 (stereo not drawn)
CC50 [8]: > 50 µg/mL
MCC [1]: > 50 µg/mL
IC50 [3]: 70.8 µg/mL (≈ 157 µM)
IC50 [4]: 67.8 µg/mL (≈ 151 µM)
IC50 [5]: 74.1 µg/mL (≈ 165 µM)
IC50 [6]: 68.6 µg/mL (≈ 152 µM)

O=C1OC(C(O)Cn2cc(C(F)(F)F)c(=O)[nH]c2=O)C(OCc2ccccc2)=C1OCc1ccccc1 (stereo not drawn)
MCC [1]: 50 µg/mL
CC50 [2]: 31.7 µg/mL (≈ 61.1 µM)
IC50 [3]: 26 µg/mL (≈ 50.2 µM)
IC50 [4]: 47.4 µg/mL (≈ 91.4 µM)
IC50 [5]: 38.4 µg/mL (≈ 74.1 µM)
IC50 [6]: 19 µg/mL (≈ 36.6 µM)

O=C1O/C(=C\Cn2cc(F)c(=O)[nH]c2=O)C(O)=C1O
MCC [1]: > 50 µg/mL
CC50 [2]: 23 µg/mL (≈ 85.1 µM)
IC50 [3]: 1.4 µg/mL (≈ 5.18 µM)
Cytotoxicity [7]: 0.92 µg/mL
IC50 [4]: 31.8 µg/mL (≈ 118 µM)
IC50 [5]: 0.78 µg/mL (≈ 2.89 µM)
IC50 [6]: 20.9 µg/mL (≈ 77.4 µM)

O=C1O/C(=C\Cn2cc(C(F)(F)F)c(=O)[nH]c2=O)C(O)=C1O
MCC [1]: > 50 µg/mL
CC50 [2]: > 50 µg/mL
IC50 [3]: 76.1 µg/mL (≈ 238 µM)
IC50 [4]: > 200 µg/mL
IC50 [5]: 162 µg/mL (≈ 506 µM)
IC50 [6]: > 200 µg/mL

O=c1[nH]c(=O)n([C@H]2C[C@H](O)[C@@H](CO)O2)cc1F [FLOXURIDINE]
IC50 [3]: 0.0003 µg/mL (≈ 0.00122 µM)
Cytotoxicity [7]: 0.0001 µg/mL
IC50 [4]: 2.6 µg/mL (≈ 10.6 µM)
IC50 [5]: 0.0008 µg/mL (≈ 0.00325 µM)
IC50 [6]: 0.003 µg/mL (≈ 0.0122 µM)
